Test results as given in ChEMBL document CHEMBL2321720, “Development of triarylsulfonamides as novel anti-inflammatory agents” (Bioorg Med Chem Lett, 2013).
Converted amounts (≈) assume the structure as drawn.

Assays:
[1] = Thermodynamic aqueous solubility of the compound in fasted state simulated intestinal fluid after 24 hrs by HPLC analysis; type: physicochemical; conditions: read-out: Therm_solubility
Procedure, shortened: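 Solubility in FaSSIF. The sample was filtered and concentration measured by HPLC/UV.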

[2] = Apparent permeability from apical to basolateral side of human Caco2 cells; type: ADME, cell-based; conditions: Caco-2
[3] = Apparent permeability from basolateral to apical side of human Caco2 cells; type: ADME, cell-based; conditions: Caco-2
[4] = Cmax in rat at […], po; type: ADME, organism-based; design: dose 2.5 mg/kg, route oral; conditions: in vivo
[5] = Tmax in rat at […], po; type: ADME, organism-based; design: dose 2.5 mg/kg, route oral; conditions: in vivo
[6] = AUC in rat at […], po; type: ADME, organism-based; design: dose 2.5 mg/kg, route oral; conditions: plasma
[7] = Oral bioavailability in rat at […]; type: ADME, organism-based; conditions: in vivo

| Compound | solubility thermodynamic at 24 h [1] [mg/mL] | also measured |
| --- | --- | --- |
| Cc1c(CO)cccc1NS(=O)(=O)c1ccc(-c2ccc(F)cc2)cc1 | 0.024 (≈ 64.6 µM) | – |
| Cc1c(CO)cccc1NS(=O)(=O)c1ccc(-c2ccc(F)cc2F)cc1 | 0.043 (≈ 110 µM) | – |
| Cc1c(CO)cccc1NS(=O)(=O)c1ccc(-c2ccc(Br)cc2)cc1 | 0.012 (≈ 27.8 µM) | – |
| Cc1ccc(CO)cc1NS(=O)(=O)c1ccc(-c2ccc(Br)cc2)cc1 | 0.047 (≈ 109 µM) | – |
| O=S(=O)(Nc1cccc(CO)c1Cl)c1ccc(-c2ccc(Br)cc2)cc1 | 0.014 (≈ 30.9 µM) | – |
| O=S(=O)(Nc1cc(CO)ccc1Cl)c1ccc(-c2ccc(Br)cc2)cc1 | 0.011 (≈ 24.3 µM) | – |
| O=S(=O)(Nc1ccc(O)c(CO)c1)c1ccc(-c2ccc(Br)cc2)cc1 | 0.004 (≈ 9.21 µM) | – |
| O=S(=O)(Nc1cc(CO)ccc1O)c1ccc(-c2ccc(Br)cc2)cc1 | 0.012 (≈ 27.6 µM) | – |
| O=S(=O)(Nc1cccc(CO)c1O)c1ccc(-c2ccc(Br)cc2)cc1 | 0.019 (≈ 43.7 µM) | – |

Continued, in another order:

| solubility thermodynamic at 24 h [1] [mg/mL] | Compound | also measured |
| --- | --- | --- |
| 0.025 (≈ 63.8 µM) | O=S(=O)(Nc1cccc(CO)c1)c1ccc(-c2ccc(F)cc2)cc1Cl | – |
| 0.012 (≈ 30.7 µM) | O=S(=O)(Nc1cc(CO)ccc1O)c1ccc(-c2ccc(F)cc2F)cc1 | – |
| 0.032 (≈ 78.9 µM) | O=S(=O)(Nc1ccc(CO)c(CO)c1)c1ccc(-c2ccc(F)cc2F)cc1 | – |
| 0.04 (≈ 98 µM) | O=S(=O)(Nc1ccc(-c2ccc(Cl)cc2Cl)cc1)c1cccc(CO)c1 | – |
| 0.011 (≈ 32.4 µM) | O=S(=O)(Nc1cccc(CO)c1)c1ccc(-c2ccccc2)cc1 | – |
| 0.022 (≈ 52.6 µM) | O=S(=O)(Nc1cccc(CO)c1)c1ccc(-c2ccc(Br)cc2)cc1 | – |
| 0.021 (≈ 59.4 µM) | Cc1ccc(-c2ccc(S(=O)(=O)Nc3cccc(CO)c3)cc2)cc1 | – |
| 0.057 (≈ 159 µM) | O=S(=O)(Nc1cccc(CO)c1)c1ccc(-c2ccccc2F)cc1 | – |
| 0.05 (≈ 133 µM) | O=S(=O)(Nc1cccc(CO)c1)c1ccc(-c2ccc(F)cc2F)cc1 | – |
| 0.04 (≈ 98 µM) | O=S(=O)(Nc1cccc(CO)c1)c1ccc(-c2ccc(Cl)cc2Cl)cc1 | Papp A→B [2]: 15 nm/s; Papp B→A [3]: 55 nm/s; Cmax [4]: 0.03 µg/mL; Tmax [5]: 50 min; AUC [6]: 0.11 µg·h/mL; bioavailability [7]: 8% |
| 0.073 (≈ 186 µM) | O=S(=O)(Nc1cccc(CO)c1)c1ccc(-c2ccc(Cl)cc2F)cc1 | – |
